Experimental data from ChEMBL document CHEMBL4513216, “Probing the Open Global Health Chemical Diversity Library for Multistage-Active Starting Points for Next-Generation Antimalarials” (ACS Infect Dis, 2020).

Assay: Toxicity liver stage against HepG2, at 10uM
Format: cell-based
Set-up: test concentration 10 uM, cell line HepG2-A16-CD81EGFP
Conditions: human, HepG2-A16-CD81EGFP cells; read-out: INHIBITION
In short: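 Uninfected HepG2-A16-CD81EGFP cells, 3 × 10^3 per well, 1536-well, plated on prespotted compound at 10 μM final, parasite-free screening media added to match infected plates; puromycin 10 μM positive, DMSO 0.5% negative; run in parallel with 48 h PbLuc assay at 37 °C, 5% CO2; viability by CellTiter-Glo luminescence, normalized to controls.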

Structure (SMILES) | cytotoxicity at 10 µM [%]
CCC(C)(C)n1nnnc1C(c1cccs1)N1CCc2ccccc21 (stereo not given) | 8.67
CS(=O)(=O)N1CCC2(CCN(Cc3nccs3)CC2)CC1 | 8.28
N#Cc1cccc(CN2C[C@@H](F)[C@@H](OCc3nc4cnccc4[nH]3)C2)c1 | 3.62
Cc1ccc(NC(=O)c2ccc(=O)n(CC(=O)Nc3nccs3)n2)cc1 | 0.592
CS(=O)(=O)N1CC(=O)N(CCCc2ccccc2)CC(O)C1 (stereo not given) | -7.99
CCOC(=O)N1[C@@H](c2ccco2)[C@@H](C(=O)NC)C[C@]12CCCCNC2=O | -4.57
COc1ccc(C(=O)N2CC(=O)N(CC3CC3)CC(O)C2)cc1 (stereo not given) | 4.77
CCOC(=O)N1CCC(OC)c2ccccc2N(CC(=O)NC)C(=O)C1 (stereo not given) | 9.12
CCOC(=O)COc1nc(CC(C)C)c2c(c1C#N)CCC2 | -5.72
O=C(Cc1ccc(F)cc1)NCC1CCN(Cc2ccsc2)CC1 | -7.15
COc1ccccc1S(=O)(=O)NCC(c1cccn1C)N(C)C (stereo not given) | 1.51
CC(O)(CCc1ccccc1)CNC(=O)c1cccs1 (stereo not given) | -1.44
CCS(=O)(=O)N1CCC2(CC1)CC[C@@]1(C(=O)N(C)C)CN(C(C)=O)C[C@@H]21 | 6.43
O=C(c1ccco1)N1CCO[C@@H]2CN(c3ncc(F)cn3)CC[C@@H]2C1 | 4.74
CC(=O)NCC(=O)N1Cc2ccnn2CC(COCCN(C)C)C1 (stereo not given) | 6.15
CC(C)n1cnc(-c2nc(C(=O)N3CCN(C)CC3)c3ccccn23)c1 | 8.88
Cc1csc(CN2CC[C@H]3C[C@H](c4noc(C)n4)O[C@@H]3C2)n1 | -2.97
COc1ccccc1C1SCC(=O)Nc2n[nH]cc21 (stereo not given) | -1.84
CC(C(=O)Nc1ccc(Cl)cn1)n1ccc(C(F)(F)F)n1 (stereo not given) | 17.6
O=C1NC2(CCCCC2)c2nnnn2-c2ccc(Br)cc21 | 6.83
Cc1nn(C)c2c(NCCCn3cccn3)nc(C3CC3)nc12 | 12.9
Nc1no[n+]([O-])c1C(=O)NCc1cccnc1 | 5.93

Structure (SMILES) | cytotoxicity at 10 µM [%]
COc1c(Br)c(CC2CC(CO)=NO2)c(Br)c2c1OCO2 (stereo not given) | 6.97
O=C1CC(c2ccc(C(F)(F)F)cc2)c2snc(C(=O)O)c2N1 (stereo not given) | 10.7
Cc1ccc(C(=O)N2CCC(c3noc(-c4cccnc4)n3)CC2)cn1 | 2.6
Cc1ncsc1-c1cc(C(=O)NCCO)ccn1 | -6.58
CC(C)C(=O)N1CCC([C@@H]2C[C@H](C(F)F)n3ncnc3N2)CC1 | 6.21
CCNC(=O)C1(Cc2cc(-c3ccccc3)no2)CCCN(C(C)=O)C1 (stereo not given) | 15.9
CNc1nc(C2CCCN(C(=O)CNC(C)=O)C2)nc2c1CN(C)CC2 (stereo not given) | -10.9
Cn1nccc1-c1cc(C2CCN(S(C)(=O)=O)CC2)ccn1 | -28.2
CCCn1ccnc1CN1CCCC1c1cccc(-n2ccnc2)n1 (stereo not given) | -22.2
CN(C)C(=O)CN1CCCC1c1cccc(Cc2ccccc2F)n1 (stereo not given) | -6.94
CCn1ccc(C(=O)N2CCOC(c3nc(-c4cccs4)no3)C2)n1 (stereo not given) | 10.9
CC(=O)N1CCC(c2ccnc(Nc3cncnc3)n2)C1 (stereo not given) | 0.951
O=C1OCCN1CCSc1nnnn1CC(F)(F)F | -41.5
O=C(Cc1ccc(-n2cnnn2)cc1)Nc1cnn(CC(F)F)c1 | 1.97
CC(=O)Nc1nc(CNc2ccccc2CCC(F)(F)F)cs1 | 27.9
COCCNC(=O)CN1CCN(c2nc3cc(C)ccc3o2)CC1 | 5.75
Cc1nc(CN2CCOC3(CCCC3)C2)no1 | -6.65
CC1CCCCN1C(=O)CCn1cnc2sccc2c1=O (stereo not given) | 3.63
Cc1ccc(C(=O)NC(C)Cn2cccn2)c(=O)[nH]1 (stereo not given) | -2.16
CC(C)S(=O)(=O)C(C)C(=O)NCc1ccccc1OCc1ccccc1 (stereo not given) | 18.8
Cc1nnc(C(C)N2CCCN(Cc3noc(C4CC4)n3)CC2)o1 (stereo not given) | -21.2
NC(=O)c1cc(C2CC2)nc2ccc(F)cc12 | 3.87

Structure (SMILES) | cytotoxicity at 10 µM [%]
O=C(O)c1ccc(OC2CCOCC2)cc1 | -6.11
CN(C(=O)c1ccc[nH]1)C1CCC(NC(=O)OC(C)(C)C)CC1 (stereo not given) | -11.9
CSCCC(NC(=O)C1CC1)C(=O)N(C)Cc1ccsc1 (stereo not given) | -3.96
CC(NC(=O)C1(NC(=O)c2ccc3[nH]ncc3c2)CCCC1)C1CC1 (stereo not given) | -2.03
N#Cc1cccc(S(=O)(=O)NC(=O)CCOCC(F)(F)F)c1 | 12.4
O=C1NC2(Nc3ncccc31)C(=O)Nc1c2ccc(Cl)c1F (stereo not given) | 9.06
Cc1csc(N2CCC(NCC3(O)CCc4ccccc43)CC2)n1 (stereo not given) | 0.455
CCS(=O)(=O)c1ccc(N2CCC(NC(=O)CCC(C)C)CC2)cc1 | 15.7
CCNC(=O)N1CCCCC1CCO (stereo not given) | -4.27
CO[C@@H]1CCN(C(=O)c2cnoc2C)[C@H]1Cc1ccccc1 | -72.3
CN1CCN(c2ncnc3c2CCN(C(=O)c2cccn2C)CC3)CC1 | -71
c1cnc(N2CCCC3(CCN(Cc4ccncc4)C3)C2)nc1 (stereo not given) | 0.436
CCOCC1CN(C(=O)C2=CCCC2)Cc2cnn(CC)c21 (stereo not given) | 0.565
CN1CC(=O)c2sc(NCCc3ccccc3)nc2C1 | -11
CNCC[C@H]1CC(C)(C)Oc2ccc(OCC3CC3)cc21 | -9.44
CN1CCCN(c2nccc(-c3c[nH]nc3-c3ccncc3)n2)CC1 | -11
COCc1nc(NC(C)c2c(C)n[nH]c2C)c2cnn(C)c2n1 (stereo not given) | -13.4
CC(C)n1ccnc1CN1C(=O)OC[C@@H]1c1ccccc1 | -8.48
CC(C)c1nnc2sc(CC3CN(Cc4ccccc4)CCO3)nn12 (stereo not given) | -2.66
Cc1nc(CCN2CCC(Oc3ccccc3F)CC2)cs1 | 6.9
CCc1cn[nH]c1C1CCN(c2cc(C)c3cccc(OC)c3n2)CC1 | 19
Cc1n[nH]c(C)c1CCNC(=O)Nc1ccc(S(C)(=O)=O)cc1 | -5.01

Structure (SMILES) | cytotoxicity at 10 µM [%]
Cc1ccc(C(C(=O)NCCN2CCC(CO)CC2)N(C)C)cc1 (stereo not given) | -10.2
O=C(c1ccc[nH]1)N1CCc2cc(S(=O)(=O)N3CCOCC3)ccc2C1 | -3.44
CN(C)c1ncnc2c1CCN(S(=O)(=O)c1cccc(Cl)c1Cl)C2 | 10.4
CCS(=O)(=O)N1CCCC(c2nccn2Cc2ccccn2)C1 (stereo not given) | -10.5
Cc1nccn1CC1CCCN(C(=O)Cc2ccsc2)C1 (stereo not given) | 16.2
COc1ccc(NC(=O)N2CCOCC(CN(C)C)C2)c(C)c1 (stereo not given) | 0.124
COCCN(Cc1nccs1)C(=O)c1cc(-c2ccc(C)o2)n[nH]1 | 6.23
CCc1c(C)nn(CC(=O)NC(C)c2n[nH]c(C)n2)c1C (stereo not given) | -14.1
Cc1cc(C)c2c(N3CCC(C(=O)N4CCCC4)CC3)ncnc2n1 | -0.218
O=C1Cc2cc(NC(=O)N3CCCN(Cc4cccs4)CC3)ccc2N1 | 0.929
CCCNS(=O)(=O)Cc1ccc(Br)cc1 | -4.81
Cc1cc(C2CCC2)nc(N2CCC3(CCCNC3=O)C2)n1 (stereo not given) | -3.83
CCCc1nc(C(=O)N[C@H]2COC[C@@H]2N2CCN(C)CC2)cs1 | -23.8
O=C(CCc1ccccc1)C1CCCN(C(=O)c2cncc(Cl)c2)C1 (stereo not given) | 1.72
CC(C)c1nnc2sc(CC3CCS(=O)(=O)C3)nn12 (stereo not given) | -6.48
O=C(O)CCc1nc2nccc(-c3ccc(F)cc3)n2n1 | -9.24
Fc1cccc(CN2CCC(c3n[nH]c4ncccc34)CC2)c1F | -2.86
Cc1nn(C)c(C)c1CC(=O)N1CCc2nnc(N(C)C)cc2C1 | -7.63
Cc1cc(C)c(C)c(OCCCNC(=O)NC(C)c2nncn2C)c1 (stereo not given) | -12.3
O=c1[nH]c(CN(Cc2ccco2)C2CCCC2)nc2ccccc12 | 11.6
Cc1nc(C2CCCN2CC(=O)NCCc2ccsc2)no1 (stereo not given) | -9.34
COc1c(CNCc2cccc(Cn3ccnc3)c2)c(C)nn1C | 5.61

Structure (SMILES) | cytotoxicity at 10 µM [%]
CC(Nc1cccc(CN2CCOC2=O)c1)C(=O)Nc1ccccc1F (stereo not given) | -5.25
Cc1cnc(CN(C)C2CCN(CC(=O)N(C)c3nccs3)C2)o1 (stereo not given) | -4.1
CC(NC(=O)N1CCC(n2cncn2)CC1)c1ccc(F)cc1F (stereo not given) | -9.88
CCc1nc2n(n1)CC(NCC(=O)Nc1nccs1)CC2 (stereo not given) | -7.13
COc1cccc(Nc2nc(N3CCCC3)nc3c2CNCC3)c1 | -6.41
CCCC(=O)N(CCCN1CCOCC1)c1nc2c(C)ccc(Cl)c2s1 | -10.2
OC1CCN(Cc2ccnc(-c3cccnc3)n2)CC1 | -20.7
CN1CC(=O)N(c2cccc(F)c2)CC12CCN(Cc1nccs1)C2 (stereo not given) | 2.08
c1cnc(NC2COC3(CCN(Cc4nccs4)CC3)C2)cn1 (stereo not given) | -79.9
O=C(CC1CC1)N1CCn2cc(Cn3cccn3)nc2C1 | -78.5
CN(C)C[C@H]1OC[C@@H]2CCN(S(=O)(=O)c3ccc(F)cc3)C[C@@H]21 | -85.7
COC[C@@H]1CCC[C@]12CN(CCc1ccccc1)CCO2 | 0.312
COc1ccc(CN2CCC3(CC(=O)N(c4cncnc4)C3)C2)cc1 (stereo not given) | 4.53
Cc1ccc(CN2CCOC3(COCCN(CCN(C)C)C3)C2)o1 (stereo not given) | -1.65
CCc1ccc(CN2CC[C@@H]3CN(S(C)(=O)=O)CCO[C@@H]3C2)o1 | -0.461
CC(C)NC(=O)N1CCN(Cc2ccccn2)CC2(CC(=O)N(C)C2)C1 (stereo not given) | 2.79
CCOCC(=O)N1Cc2nnn(C)c2C(COCc2ccccn2)C1 (stereo not given) | -3.23
Cc1ccc2c(n1)N(CCN(C)C)CCN(Cc1c(C)noc1C)C2 | 5.74
O=C(N1CCCC1)N1Cc2nccn2CC(CN2CCCC2)C1 (stereo not given) | 1.52
CNC(=O)CN1CCO[C@H]2CN(CC3CC3)C[C@H]21 | 6.25
c1cnc(N2CCO[C@H]3CN(Cc4ccsc4)C[C@H]32)nc1 | -82
N#Cc1ccccc1CN1C[C@H]2CC[C@@H](C1)N(CC1CCC1)C2=O | 0.258
